Measured values published in ChEMBL document CHEMBL2390903, “Anti-tubercular agents. Part 7: a new class of diarylpyrrole-oxazolidinone conjugates as antimycobacterial agents” (Eur J Med Chem, 2013).
≈ marks a conversion by molar mass, not a printed value.

Tests used:
Pseudomonas aeruginosa = experiment: Antibacterial activity against Pseudomonas aeruginosa MTCC 2453 assessed as growth inhibition after 24 hrs by agar dilution method; format: functional; conditions: MTCC 2453, 24 h
Bacillus subtilis [1] = experiment: Antibacterial activity against Bacillus subtilis MTCC 121 assessed as growth inhibition after 24 hrs by agar dilution method; format: functional; conditions: MTCC 121, 24 h
Escherichia coli = experiment: Antibacterial activity against Escherichia coli MTCC 739 assessed as growth inhibition after 24 hrs by agar dilution method; format: functional; conditions: MTCC 739, 24 h
Micrococcus luteus [2] = experiment: Antibacterial activity against Micrococcus luteus MTCC 2470 assessed as growth inhibition after 24 hrs by agar dilution method; format: functional; conditions: MTCC 2470, 24 h
Staphylococcus [3] = experiment: Antibacterial activity against 16-membered ring macrolide- lincosamide-streptogramin B-resistant Staphylococcus MTCC 2940 assessed as growth inhibition after 24 hrs by agar dilution method; format: functional; conditions: MTCC 2940, 24 h
Staphylococcus aureus [4] = experiment: Antibacterial activity against Staphylococcus aureus MTCC 96 assessed as growth inhibition after 24 hrs by agar dilution method; format: functional; conditions: MTCC 96, 24 h
[5] = Cytotoxicity against mouse J744 cells assessed as growth inhibition after 24 hrs by MTT assay; format: cell-based; conditions: J744, 24 h
Method in brief: (§1)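 Mouse J-774 macrophages exposed to test material (40) in RPMI with 10% FCS for 24 h at 37 °C under CO2. MTT then added with a further 3 h incubation. Formazan absorbance read at […]. Percent cytotoxicity calculated relative to untreated cells.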

[6] = Selectivity index, ratio of IC50 for mouse J744 cells to MIC for Mycobacterium tuberculosis H37Rv; format: functional
[7] = Cytotoxicity against mouse J744 cells assessed as growth inhibition at 40 ug/mL after 24 hrs by MTT assay relative to control; format: cell-based; conditions: read-out: GI; method in brief: as §1
[8] = tested on: Mycobacterium tuberculosis; experiment: Antitubercular activity against Mycobacterium tuberculosis XDR-1 assessed as growth inhibition after 2 to 3 weeks by broth microdilution method; format: functional
Method in brief: (§2)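 Primary screen of all compounds against H37Rv at a single concentration in triplicate by microplate dilution. Actives then went to MIC determination by broth microdilution against H37Rv, rifampicin-resistant and XDR-1 isolates. Plates incubated 2–3 weeks at 37 °C in a CO2 incubator. MIC read visually as absence of growth turbidity. Rifampicin and linezolid served as reference drugs.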

[9] = tested on: Mycobacterium tuberculosis; experiment: Antitubercular activity against Mycobacterium tuberculosis H37Rv assessed as growth inhibition after 2 to 3 weeks by broth microdilution method; format: functional; method in brief: as §2
Bacillus subtilis [10] = experiment: Antibacterial activity against Bacillus subtilis MTCC 121 assessed as growth inhibition at 20 ug/mL after 24 hrs; format: functional; conditions: MTCC 121, 24 h, read-out: IZ
Micrococcus luteus [11] = experiment: Antibacterial activity against Micrococcus luteus MTCC 2470 assessed as growth inhibition at 20 ug/mL after 24 hrs; format: functional; conditions: MTCC 2470, 24 h, read-out: IZ
Staphylococcus [12] = experiment: Antibacterial activity against 16-membered ring macrolide- lincosamide-streptogramin B-resistant Staphylococcus MTCC 2940 assessed as growth inhibition at 20 ug/mL after 24 hrs; format: functional; conditions: MTCC 2940, 24 h, read-out: IZ
Staphylococcus aureus [13] = experiment: Antibacterial activity against Staphylococcus aureus MTCC 96 assessed as growth inhibition at 20 ug/mL after 24 hrs; format: functional; conditions: MTCC 96, 24 h, read-out: IZ
Bacillus subtilis [14] = experiment: Antibacterial activity against Bacillus subtilis MTCC 121 assessed as growth inhibition at 20 mg/mL after 24 hrs; format: functional; conditions: MTCC 121, 24 h, read-out: IZ
Staphylococcus [15] = experiment: Antibacterial activity against 16-membered ring macrolide- lincosamide-streptogramin B-resistant Staphylococcus MTCC 2940 assessed as growth inhibition at 20 mg/mL after 24 hrs; format: functional; conditions: MTCC 2940, 24 h, read-out: IZ

SMILES	MIC (Pseudomonas aeruginosa)	MIC (Bacillus subtilis [1])	MIC (Escherichia coli)	MIC (Micrococcus luteus [2])	MIC (Staphylococcus [3])	MIC (Staphylococcus aureus [4])	IC50 [5]	Selectivity Index [6]	inhibition at 24 h, 40 ug/mL [7]	MIC [8]	MIC [9]	zone of inhibition at 20 µg/mL (Bacillus subtilis [10])	zone of inhibition at 20 µg/mL (Micrococcus luteus [11])	zone of inhibition at 20 µg/mL (Staphylococcus [12])	zone of inhibition at 20 µg/mL (Staphylococcus aureus [13])	zone of inhibition at 20000 µg/mL (Bacillus subtilis [14])	zone of inhibition at 20000 µg/mL (Staphylococcus [15])
Cc1c(CN2CCN(c3ccc(N4C[C@H](Cn5cc(-c6ccccn6)nn5)OC4=O)cc3F)CC2)cc(-c2ccc(Cl)c(F)c2)n1-c1ccc(OC(F)(F)F)cc1	> 40 µg/mL	16 µg/mL (≈ 19.9 µM)	> 40 µg/mL	8 µg/mL (≈ 9.94 µM)	9 µg/mL (≈ 11.2 µM)	> 30 µg/mL	> 40 µM	>10	37.7%	> 16 µg/mL	4 µg/mL (≈ 4.97 µM)	–	–	–	–	–	–
CC(=O)NC[C@H]1CN(c2ccc(N3CCN(Cc4cc(-c5ccc(F)cc5F)n(-c5cc(F)ccc5Br)c4C)CC3)c(F)c2)C(=O)O1	> 40 µg/mL	2.5 µg/mL (≈ 3.5 µM)	> 40 µg/mL	5 µg/mL (≈ 7 µM)	5 µg/mL (≈ 7 µM)	3 µg/mL (≈ 4.2 µM)	–	–	–	> 16 µg/mL	8 µg/mL (≈ 11.2 µM)	14 mm	19 mm	18 mm	20 mm	–	–
Cc1c(CN2CCN(c3ccc(N4C[C@H](Cn5cc(-c6ccccc6)nn5)OC4=O)cc3F)CC2)cc(-c2cccc(Cl)c2)n1-c1ccccc1F	> 40 µg/mL	> 40 µg/mL	> 40 µg/mL	8 µg/mL (≈ 11.1 µM)	10 µg/mL (≈ 13.9 µM)	> 40 µg/mL	–	–	–	> 16 µg/mL	> 16 µg/mL	–	–	–	–	–	–
CC(=O)NC[C@H]1CN(c2ccc(N3CCOCC3)c(F)c2)C(=O)O1 [LINEZOLID]	–	0.5 µg/mL (≈ 1.48 µM)	–	1 µg/mL (≈ 2.96 µM)	0.5 µg/mL (≈ 1.48 µM)	1.5 µg/mL (≈ 4.45 µM)	–	–	–	4 µg/mL (≈ 11.9 µM)	1 µg/mL (≈ 2.96 µM)	–	–	–	–	20 mm	18 mm
Cc1c(CN2CCN(c3ccc(N4C[C@H](Cn5cc(-c6ccccc6)nn5)OC4=O)cc3F)CC2)cc(-c2ccc(F)cc2F)n1-c1cc(F)ccc1Br	–	–	–	–	–	–	–	–	–	> 16 µg/mL	> 16 µg/mL	–	–	–	–	–	–
Cc1c(CN2CCN(c3ccc(N4C[C@H](Cn5cc(-c6cncn6C)nn5)OC4=O)cc3F)CC2)cc(-c2ccc(C(C)C)cc2)n1-c1ccc(F)cc1F	> 40 µg/mL	> 30 µg/mL	> 40 µg/mL	> 30 µg/mL	> 30 µg/mL	8 µg/mL (≈ 10.7 µM)	> 40 µM	>10	44.7%	4 µg/mL (≈ 5.33 µM)	4 µg/mL (≈ 5.33 µM)	–	–	–	–	–	–
Cc1c(CN2CCN(c3ccc(N4C[C@H](Cn5cc(-c6ccccn6)nn5)OC4=O)cc3F)CC2)cc(-c2ccc(F)cc2F)n1-c1cc(F)ccc1Br	–	–	–	–	–	–	> 40 µM	>10	43.9%	–	–	–	–	–	–	–	–
CO[C@H]1/C=C/O[C@@]2(C)Oc3c(C)c(O)c4c(O)c(c(/C=N/N5CCN(C)CC5)c(O)c4c3C2=O)NC(=O)/C(C)=C\C=C\[C@H](C)[C@H](O)[C@@H](C)[C@@H](O)[C@@H](C)[C@H](OC(C)=O)[C@@H]1C [RIFAMPIN]	–	–	–	–	–	–	–	–	–	2 µg/mL (≈ 2.43 µM)	0.2 µg/mL (≈ 0.243 µM)	–	–	–	–	–	–
CC(=O)NC[C@H]1CN(c2ccc(N3CCN(Cc4cc(-c5ccccc5C)n(-c5ccc(F)cc5)c4C)CC3)c(F)c2)C(=O)O1	> 40 µg/mL	3 µg/mL (≈ 4.89 µM)	> 40 µg/mL	1.5 µg/mL (≈ 2.44 µM)	5 µg/mL (≈ 8.15 µM)	1.5 µg/mL (≈ 2.44 µM)	–	–	–	–	–	–	–	–	–	–	–
Cc1c(CN2CCN(c3ccc(N4C[C@H](Cn5cc(-c6cncn6C)nn5)OC4=O)cc3F)CC2)cc(-c2ccc(F)cc2F)n1-c1ccc(F)cc1	> 40 µg/mL	> 30 µg/mL	> 40 µg/mL	> 30 µg/mL	> 30 µg/mL	16 µg/mL (≈ 22 µM)	–	–	–	16 µg/mL (≈ 22 µM)	> 6.25 µg/mL	–	–	–	–	–	–
